Assay results as given in ChEMBL document CHEMBL4257579, “Analogs of penfluridol as chemotherapeutic agents with reduced central nervous system activity” (Bioorg Med Chem Lett, 2018).

What was measured:
[1] = biological target: T1, Sodium-dependent noradrenaline transporter (Homo sapiens, UniProt P23975); assay: Displacement of [3H]Nisoxetine from human NET expressed in HEK cells by radioligand binding assay; type: cell-based
[2] = system: Lewis lung carcinoma cell line; assay: Cytotoxicity against mouse LLC cells harboring […] assessed as reduction in cell viability after 72 hrs by MTT assay; type: functional, cell-based
Procedure, shortened: (§1)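 Cells exposed to compounds; viability read at 24, 48 and 72 h. Every experiment run in triplicate.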

Mu-type opioid receptor = Mu-type opioid receptor (Homo sapiens, UniProt P35372); assay: Displacement of [3H]DAMGO from human MOR expressed in HEK cells by radioligand binding assay relative to control; type: cell-based; set-up: concentration or dose not given beside the values; details: concentration not given here
[3] = biological target: T2, 5-hydroxytryptamine receptor 7 (Homo sapiens, UniProt P34969); assay: Displacement of [3H]LSD from human 5-HT7A receptor expressed in HEK cells by radioligand binding assay relative to control; type: cell-based
T2 sequence (P34969 whole entry): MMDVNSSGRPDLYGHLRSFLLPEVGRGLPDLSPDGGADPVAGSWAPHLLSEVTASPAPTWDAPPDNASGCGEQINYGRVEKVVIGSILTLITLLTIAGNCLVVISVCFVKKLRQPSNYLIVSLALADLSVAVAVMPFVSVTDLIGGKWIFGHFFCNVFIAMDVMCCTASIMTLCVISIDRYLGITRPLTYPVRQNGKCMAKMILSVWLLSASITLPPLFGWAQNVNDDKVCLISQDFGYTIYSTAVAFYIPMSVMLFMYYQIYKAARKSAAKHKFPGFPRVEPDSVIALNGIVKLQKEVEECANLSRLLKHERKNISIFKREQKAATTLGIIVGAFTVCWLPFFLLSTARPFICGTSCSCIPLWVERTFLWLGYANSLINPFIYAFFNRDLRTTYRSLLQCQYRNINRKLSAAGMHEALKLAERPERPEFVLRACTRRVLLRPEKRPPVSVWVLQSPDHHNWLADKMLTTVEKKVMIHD

Histamine H2 receptor = Histamine H2 receptor (Homo sapiens, UniProt P25021); assay: Displacement of [3H]Cimetidine from human H2 receptor expressed in HEK cells by radioligand binding assay; type: cell-based
Histamine H2 receptor, sequence (P25021 whole entry): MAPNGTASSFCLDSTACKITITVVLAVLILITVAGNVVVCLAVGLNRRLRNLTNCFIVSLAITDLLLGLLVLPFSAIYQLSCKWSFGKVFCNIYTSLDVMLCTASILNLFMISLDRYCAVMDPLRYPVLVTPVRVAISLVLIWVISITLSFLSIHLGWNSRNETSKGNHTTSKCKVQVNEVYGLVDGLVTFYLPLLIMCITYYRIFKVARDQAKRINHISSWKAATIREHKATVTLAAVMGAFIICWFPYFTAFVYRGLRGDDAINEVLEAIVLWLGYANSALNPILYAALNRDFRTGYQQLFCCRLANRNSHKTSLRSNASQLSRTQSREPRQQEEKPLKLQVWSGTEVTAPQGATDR

MDA-MB-231 = assay: Cytotoxicity against human MDA-MB-231 cells assessed as reduction in cell viability after 48 hrs by MTT assay; type: functional, cell-based; details: MDA-MB-231, 48 h; procedure, shortened: as §1
[4] = biological target: T3, 5-hydroxytryptamine receptor 2C (Homo sapiens, UniProt P28335); assay: Displacement of [3H]Mesulergine from human 5-HT2C receptor expressed in HEK293FlpIN cells by radioligand binding assay; type: cell-based
T3 sequence (P28335 whole entry): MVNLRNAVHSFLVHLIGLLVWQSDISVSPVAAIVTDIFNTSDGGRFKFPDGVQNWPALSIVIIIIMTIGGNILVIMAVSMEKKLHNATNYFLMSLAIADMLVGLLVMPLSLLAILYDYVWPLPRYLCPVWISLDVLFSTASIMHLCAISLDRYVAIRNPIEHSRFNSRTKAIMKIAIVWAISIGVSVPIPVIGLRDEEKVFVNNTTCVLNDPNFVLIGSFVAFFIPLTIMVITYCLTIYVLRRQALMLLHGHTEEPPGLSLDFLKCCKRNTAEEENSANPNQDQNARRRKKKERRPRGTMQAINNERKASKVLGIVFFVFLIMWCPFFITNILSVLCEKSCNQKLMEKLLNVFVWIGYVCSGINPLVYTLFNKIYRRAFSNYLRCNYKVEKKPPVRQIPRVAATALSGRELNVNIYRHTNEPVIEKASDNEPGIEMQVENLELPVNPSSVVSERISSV

[5] = biological target: Sodium-dependent dopamine transporter (Homo sapiens, UniProt Q01959); assay: Displacement of [3H]WIN35428 from human DAT expressed in HEK cells by radioligand binding assay relative to control; type: cell-based
Sodium-dependent dopamine transporter, sequence (Q01959 whole entry): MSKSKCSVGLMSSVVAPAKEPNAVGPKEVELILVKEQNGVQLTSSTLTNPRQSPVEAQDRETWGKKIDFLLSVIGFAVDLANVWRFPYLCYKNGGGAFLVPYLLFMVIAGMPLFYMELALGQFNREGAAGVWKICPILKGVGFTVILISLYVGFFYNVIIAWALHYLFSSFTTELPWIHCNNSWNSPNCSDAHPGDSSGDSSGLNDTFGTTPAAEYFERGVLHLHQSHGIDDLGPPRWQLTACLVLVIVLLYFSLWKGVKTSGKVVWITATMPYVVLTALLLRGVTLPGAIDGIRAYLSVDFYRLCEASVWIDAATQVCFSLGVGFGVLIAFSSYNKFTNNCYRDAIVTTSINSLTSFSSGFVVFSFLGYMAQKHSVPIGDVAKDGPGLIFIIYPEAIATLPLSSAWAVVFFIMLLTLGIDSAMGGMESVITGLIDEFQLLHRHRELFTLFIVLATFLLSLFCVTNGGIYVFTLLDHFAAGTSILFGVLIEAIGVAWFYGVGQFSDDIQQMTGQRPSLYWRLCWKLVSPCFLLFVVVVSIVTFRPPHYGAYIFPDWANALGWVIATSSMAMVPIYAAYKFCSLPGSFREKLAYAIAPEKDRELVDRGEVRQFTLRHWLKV

[6] = system: Lewis lung carcinoma cell line; assay: Cytotoxicity against mouse LLC cells harboring […] assessed as reduction in cell viability after 48 hrs by MTT assay; type: functional, cell-based; procedure, shortened: as §1
[7] = biological target: 5-hydroxytryptamine receptor 1D (Homo sapiens, UniProt P28221); assay: Displacement of [3H]5-CT from human 5-HT1D receptor expressed in HEK293T cells by radioligand binding assay relative to control; type: cell-based; set-up: concentration or dose not given beside the values; details: concentration not given here
[8] = biological target: 5-hydroxytryptamine receptor 6 (Homo sapiens, UniProt P50406); assay: Displacement of [3H]LSD from human 5-HT6 receptor expressed in HEK cells by radioligand binding assay; type: cell-based
Mus musculus [9] = assay: Toxicity in C57BL/6J mouse assessed as reduction in alkaline phosphatase level at 5 mg/kg, ip treated daily for 7 consecutive days measured after 24 hrs post last dose […]; type: organism-based; details: in vivo
Procedure, shortened: (§2)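 Female C57BL6 mice given 5 mg/kg i.p. daily for 7 days; blood taken at sacrifice 24 h after last dose for clinical chemistry panel: electrolytes, minerals, total protein, albumin, globulin, A/G ratio, BUN, ALT, AST, GLDH, cholestasis markers, ALP, bilirubin, amylase, creatine kinase.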

D(2) dopamine receptor [10] = biological target: T4, D(2) dopamine receptor (Homo sapiens, UniProt P14416); assay: Displacement of [3H]N-methylspiperone from human dopamine D2 receptor expressed in stable fibroblast cells by radioligand binding assay; type: cell-based
T4 sequence (P14416 whole entry): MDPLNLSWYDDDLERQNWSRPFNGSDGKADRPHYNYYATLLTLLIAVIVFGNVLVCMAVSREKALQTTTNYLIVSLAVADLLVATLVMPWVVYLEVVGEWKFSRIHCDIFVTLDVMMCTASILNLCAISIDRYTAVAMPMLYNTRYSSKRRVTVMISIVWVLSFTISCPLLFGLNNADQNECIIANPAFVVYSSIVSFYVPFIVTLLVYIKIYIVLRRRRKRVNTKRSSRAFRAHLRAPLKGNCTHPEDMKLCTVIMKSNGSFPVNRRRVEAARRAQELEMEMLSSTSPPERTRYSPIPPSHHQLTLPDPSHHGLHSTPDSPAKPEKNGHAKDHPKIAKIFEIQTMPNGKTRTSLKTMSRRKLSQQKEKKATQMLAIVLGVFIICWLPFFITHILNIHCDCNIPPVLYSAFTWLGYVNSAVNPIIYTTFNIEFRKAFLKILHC

[11] = biological target: T5, 5-hydroxytryptamine receptor 5A (Homo sapiens, UniProt P47898); assay: Displacement of [3H]LSD from human 5-HT5A receptor expressed in Flp-In CHO cells by radioligand binding assay relative to control; type: cell-based; set-up: concentration or dose not given beside the values; details: concentration not given here
T5 sequence (P47898 whole entry): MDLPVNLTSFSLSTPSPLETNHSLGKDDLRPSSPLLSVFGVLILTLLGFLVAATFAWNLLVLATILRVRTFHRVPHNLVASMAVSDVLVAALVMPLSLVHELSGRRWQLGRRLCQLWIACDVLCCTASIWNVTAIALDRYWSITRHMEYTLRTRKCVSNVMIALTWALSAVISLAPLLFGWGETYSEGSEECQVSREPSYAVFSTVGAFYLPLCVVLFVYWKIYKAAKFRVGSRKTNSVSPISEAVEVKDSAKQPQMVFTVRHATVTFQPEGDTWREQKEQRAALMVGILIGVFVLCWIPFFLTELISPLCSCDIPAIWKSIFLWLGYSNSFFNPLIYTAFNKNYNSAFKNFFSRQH

NIH3T3 [12] = assay: Cytotoxicity against mouse NIH/3T3 cells assessed as reduction in cell viability after 72 hrs by MTT assay; type: cell-based; details: NIH3T3, 72 h; procedure, shortened: as §1
D(1B) dopamine receptor [13] = biological target: T6, D(1B) dopamine receptor (Homo sapiens, UniProt P21918); assay: Displacement of [3H]SCH23390 from human dopamine D5 receptor expressed in HEK293T cells by radioligand binding assay; type: cell-based
T6 sequence (P21918 whole entry): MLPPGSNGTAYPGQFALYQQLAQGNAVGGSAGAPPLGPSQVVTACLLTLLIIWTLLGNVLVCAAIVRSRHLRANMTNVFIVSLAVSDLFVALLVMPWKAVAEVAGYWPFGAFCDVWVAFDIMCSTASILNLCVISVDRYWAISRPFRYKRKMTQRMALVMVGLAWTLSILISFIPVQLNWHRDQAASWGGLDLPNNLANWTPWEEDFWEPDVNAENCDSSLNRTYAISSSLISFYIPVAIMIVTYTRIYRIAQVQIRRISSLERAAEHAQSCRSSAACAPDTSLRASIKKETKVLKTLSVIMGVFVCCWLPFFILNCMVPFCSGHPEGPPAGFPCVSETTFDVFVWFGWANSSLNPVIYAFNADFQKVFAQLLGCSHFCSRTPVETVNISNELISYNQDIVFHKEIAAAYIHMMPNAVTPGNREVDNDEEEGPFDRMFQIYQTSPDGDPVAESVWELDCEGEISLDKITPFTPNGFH

[14] = biological target: 5-hydroxytryptamine receptor 2B (Homo sapiens, UniProt P41595); assay: Displacement of [3H]LSD from human 5-HT2B receptor expressed in HEK cells by radioligand binding assay; type: cell-based; details: read-out: Ki
5-hydroxytryptamine receptor 2B, sequence (P41595 whole entry): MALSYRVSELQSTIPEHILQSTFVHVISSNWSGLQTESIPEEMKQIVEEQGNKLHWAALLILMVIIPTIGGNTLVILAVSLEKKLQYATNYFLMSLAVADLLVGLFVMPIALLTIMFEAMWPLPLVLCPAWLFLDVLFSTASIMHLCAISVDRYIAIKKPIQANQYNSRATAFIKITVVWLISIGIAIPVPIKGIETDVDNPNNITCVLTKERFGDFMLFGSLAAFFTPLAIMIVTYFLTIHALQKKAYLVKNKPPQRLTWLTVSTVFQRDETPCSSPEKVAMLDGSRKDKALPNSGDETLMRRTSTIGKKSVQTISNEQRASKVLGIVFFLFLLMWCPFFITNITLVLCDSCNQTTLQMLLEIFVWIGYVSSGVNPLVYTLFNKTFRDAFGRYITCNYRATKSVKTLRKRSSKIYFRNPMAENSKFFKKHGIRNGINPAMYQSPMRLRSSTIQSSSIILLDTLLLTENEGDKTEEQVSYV

[15] = biological target: Sodium-dependent serotonin transporter (Homo sapiens, UniProt P31645); assay: Displacement of [3H]Citalopram from human SERT expressed in HEK cells by radioligand binding assay relative to control; type: cell-based
Sodium-dependent serotonin transporter, sequence (P31645 whole entry): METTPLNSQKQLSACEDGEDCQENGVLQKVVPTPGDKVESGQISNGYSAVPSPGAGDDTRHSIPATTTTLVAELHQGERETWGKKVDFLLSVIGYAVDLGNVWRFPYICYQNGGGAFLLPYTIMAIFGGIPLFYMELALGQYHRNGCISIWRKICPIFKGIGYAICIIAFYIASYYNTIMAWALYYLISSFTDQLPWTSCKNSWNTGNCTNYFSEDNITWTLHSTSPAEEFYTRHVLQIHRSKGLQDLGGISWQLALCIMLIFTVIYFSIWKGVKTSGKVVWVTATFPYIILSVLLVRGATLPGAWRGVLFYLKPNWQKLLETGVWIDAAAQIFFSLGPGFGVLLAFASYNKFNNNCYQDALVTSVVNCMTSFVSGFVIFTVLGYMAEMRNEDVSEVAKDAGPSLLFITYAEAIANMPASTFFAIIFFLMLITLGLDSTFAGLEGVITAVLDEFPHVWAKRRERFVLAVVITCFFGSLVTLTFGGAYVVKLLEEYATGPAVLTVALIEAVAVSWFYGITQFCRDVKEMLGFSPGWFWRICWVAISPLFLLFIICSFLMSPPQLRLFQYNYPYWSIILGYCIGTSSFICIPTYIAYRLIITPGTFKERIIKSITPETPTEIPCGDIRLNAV

D(1B) dopamine receptor [16] = biological target: T6, D(1B) dopamine receptor; assay: Displacement of [3H]SCH23390 from human dopamine D5 receptor expressed in HEK293T cells by radioligand binding assay relative to control; type: cell-based; set-up: concentration or dose not given beside the values; details: concentration not given here
[17] = biological target: T5, 5-hydroxytryptamine receptor 5A; assay: Displacement of [3H]LSD from human 5-HT5A receptor expressed in Flp-In CHO cells by radioligand binding assay; type: cell-based; details: read-out: Ki
[18] = biological target: 5-hydroxytryptamine receptor 2A (Homo sapiens, UniProt P28223); assay: Displacement of [3H]Ketanserin from 5-HT2A receptor (unknown origin) by radioligand binding assay
[19] = biological target: T1, Sodium-dependent noradrenaline transporter; assay: Displacement of [3H]Nisoxetine from human NET expressed in HEK cells by radioligand binding assay relative to control; type: cell-based
NIH3T3 [20] = assay: Cytotoxicity against mouse NIH/3T3 cells assessed as reduction in cell viability after 24 hrs by MTT assay; type: cell-based; details: NIH3T3, 24 h; procedure, shortened: as §1
Mus musculus [21] = assay: Toxicity in C57BL/6J mouse assessed as increase in glutamate dehydrogenase level at 5 mg/kg, ip treated daily for 7 consecutive days measured after 24 hrs post last dose […]; type: organism-based; details: in vivo; procedure, shortened: as §2
D(2) dopamine receptor [22] = biological target: T4, D(2) dopamine receptor; assay: Displacement of [3H]N-methylspiperone from human dopamine D2 receptor expressed in stable fibroblast cells by radioligand binding assay relative to control; type: cell-based; set-up: concentration or dose not given beside the values; details: concentration not given here
NIH3T3 [23] = assay: Cytotoxicity against mouse NIH/3T3 cells assessed as reduction in cell viability after 48 hrs by MTT assay; type: cell-based; details: NIH3T3, 48 h; procedure, shortened: as §1
[24] = biological target: T2, 5-hydroxytryptamine receptor 7; assay: Displacement of [3H]LSD from human 5-HT7A receptor expressed in HEK cells by radioligand binding assay; type: cell-based
[25] = biological target: Delta-type opioid receptor (Homo sapiens, UniProt P41143); assay: Displacement of [3H]DADLE from human DOR expressed in HEK cells by radioligand binding assay relative to control; type: cell-based; set-up: concentration or dose not given beside the values; details: concentration not given here
Delta-type opioid receptor, sequence (P41143 whole entry): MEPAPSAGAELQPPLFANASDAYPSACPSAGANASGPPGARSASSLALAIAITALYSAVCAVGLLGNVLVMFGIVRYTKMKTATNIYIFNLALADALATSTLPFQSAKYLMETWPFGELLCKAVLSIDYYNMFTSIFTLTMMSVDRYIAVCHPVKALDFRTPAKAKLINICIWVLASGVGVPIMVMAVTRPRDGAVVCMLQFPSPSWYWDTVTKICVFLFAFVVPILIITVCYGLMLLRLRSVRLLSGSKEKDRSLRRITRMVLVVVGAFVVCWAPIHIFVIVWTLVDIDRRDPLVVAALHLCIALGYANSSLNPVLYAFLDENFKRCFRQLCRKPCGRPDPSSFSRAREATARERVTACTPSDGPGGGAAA

Histamine H1 receptor [26] = biological target: T7, Histamine H1 receptor (Homo sapiens, UniProt P35367); assay: Displacement of [3H]Pyrilamine from human H1 receptor expressed in HEK cells by radioligand binding assay; type: cell-based; details: read-out: Ki
Histamine H1 receptor [27] = biological target: T7, Histamine H1 receptor; assay: Displacement of [3H]Pyrilamine from human H1 receptor expressed in HEK cells by radioligand binding assay relative to control; type: cell-based; set-up: concentration or dose not given beside the values; details: concentration not given here

T1 sequence (P23975 whole entry): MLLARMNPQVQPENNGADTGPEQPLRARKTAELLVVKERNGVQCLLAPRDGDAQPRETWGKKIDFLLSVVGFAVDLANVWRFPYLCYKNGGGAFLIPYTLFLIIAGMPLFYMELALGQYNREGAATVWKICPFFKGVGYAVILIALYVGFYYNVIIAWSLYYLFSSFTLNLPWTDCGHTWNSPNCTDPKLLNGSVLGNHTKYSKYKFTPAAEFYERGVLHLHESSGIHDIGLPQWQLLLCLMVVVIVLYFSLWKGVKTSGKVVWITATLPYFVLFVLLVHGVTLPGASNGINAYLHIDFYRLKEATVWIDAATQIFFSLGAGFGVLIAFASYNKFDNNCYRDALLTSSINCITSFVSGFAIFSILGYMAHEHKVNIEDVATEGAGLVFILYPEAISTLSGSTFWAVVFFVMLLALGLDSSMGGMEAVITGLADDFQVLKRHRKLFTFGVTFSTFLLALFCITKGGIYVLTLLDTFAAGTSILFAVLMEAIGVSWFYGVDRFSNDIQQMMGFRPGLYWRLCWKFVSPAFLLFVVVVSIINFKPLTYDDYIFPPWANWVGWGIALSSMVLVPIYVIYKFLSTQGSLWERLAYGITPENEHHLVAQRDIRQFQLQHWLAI

| Compound | Ki [1] | IC50 [2] | inhibition (Mu-type opioid receptor) | inhibition (INH) [3] | IC50 (MDA-MB-231) | Ki [4] | inhibition (INH) [5] | IC50 [6] | inhibition [7] | Ki [8] | Activity (Mus musculus [9]) | Ki (D(2) dopamine receptor [10]) | inhibition [11] | IC50 (NIH3T3 [12]) | Ki (D(1B) dopamine receptor [13]) | Ki [14] | inhibition (INH) [15] | inhibition (D(1B) dopamine receptor [16]) | Ki [17] | Ki [18] | further results |
| --- | --- | --- | --- | --- | --- | --- | --- | --- | --- | --- | --- | --- | --- | --- | --- | --- | --- | --- | --- | --- | --- |
| OC1(c2ccc(Cl)c(C(F)(F)F)c2)CCN(CCCCC(c2ccc(F)cc2)c2ccc(F)cc2)CC1 | 77 nM | 4.2 µM | 89% | 84.9% | 5.7 µM | 1710 nM | 91.6% | 4.1 µM | 79.3% | 1670 nM | Non-Toxic | 194 nM | 75.8% | 4.1 µM | 529 nM | 423 nM | 92.5% | 88.2% | 894 nM | 1000 nM | Ki (Histamine H2 receptor; read-out: Ki): 546 nM; inhibition (INH) [19]: 98.3%; IC50 (NIH3T3 [20]): 6.5 µM; Activity (Mus musculus [21]): Non-Toxic; inhibition (D(2) dopamine receptor [22]): 99.2%; IC50 (NIH3T3 [23]): 5.3 µM; Ki [24]: 969 nM; inhibition [25]: 84.5% |
| COc1ccc(N(CCCCN2CCC(O)(c3ccc(Cl)c(C(F)(F)F)c3)CC2)c2ccc(OC)cc2)cc1 | 1440 nM | 2.7 to 6.1 µM | 76.8% | 55.2% | 7.1 µM | 740 nM | 91.3% | 4 µM | 78.8% | 1400 nM | Non-Toxic | 417 nM | 50% | 11.2 µM | 623 nM | 729 nM | 94% | 83.5% | 4970 nM | 900 nM | Ki (Histamine H2 receptor): Not Active; inhibition (INH) [19]: 86.4%; Ki (Histamine H1 receptor [26]): 7.03 µM; inhibition (Histamine H1 receptor [27]): 71.9%; IC50 (NIH3T3 [20]): 8.7 µM; Activity (Mus musculus [21]): Non-Toxic; inhibition (D(2) dopamine receptor [22]): 60%; IC50 (NIH3T3 [23]): 11 µM; Ki [24]: 949 nM; inhibition [25]: 77.6% |
